In the M2OR odorant receptor database:

How the values were obtained:
Settings in all cases: stereoisomer not certain
[1] = target: UniProt Q9WVD9
How it was run: (§1)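 Each receptor–molecule pair is labelled responsive or non-responsive (inactive) according to whether the original authors judged the measured signal statistically different from baseline. The data were taken from the main text and supplementary material of published papers and checked for typos and inconsistencies. Assay methods differed by source, with transient luciferase assays in mammalian cell lines being common.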

[2] = target: T1, UniProt Q9WVN5
T1 sequence (whole entry): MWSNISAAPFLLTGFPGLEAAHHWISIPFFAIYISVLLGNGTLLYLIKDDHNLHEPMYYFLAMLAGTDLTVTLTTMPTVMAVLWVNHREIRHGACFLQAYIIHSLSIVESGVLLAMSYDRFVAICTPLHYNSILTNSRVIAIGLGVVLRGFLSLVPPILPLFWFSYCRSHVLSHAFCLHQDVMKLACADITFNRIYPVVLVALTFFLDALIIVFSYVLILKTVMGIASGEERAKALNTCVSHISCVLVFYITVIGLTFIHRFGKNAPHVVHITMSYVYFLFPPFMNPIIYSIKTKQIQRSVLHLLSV
How it was run: as §1

[3] = target: UniProt Q9WVD7
How it was run: as §1
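Also: active if original authors judged signal statistically different from baseline.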

Sequence of UniProt Q9WVD9 (Q9WVD9 as listed by the source): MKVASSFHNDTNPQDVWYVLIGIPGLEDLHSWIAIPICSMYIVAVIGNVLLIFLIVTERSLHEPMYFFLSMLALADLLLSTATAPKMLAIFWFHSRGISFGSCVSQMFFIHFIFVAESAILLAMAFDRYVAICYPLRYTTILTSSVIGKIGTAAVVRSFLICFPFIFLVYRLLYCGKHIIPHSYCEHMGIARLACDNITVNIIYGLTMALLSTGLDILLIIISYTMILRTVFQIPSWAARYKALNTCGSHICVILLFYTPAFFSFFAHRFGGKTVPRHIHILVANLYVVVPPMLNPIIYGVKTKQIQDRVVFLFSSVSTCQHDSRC
Sequence of UniProt Q9WVD7 (Q9WVD7 as listed by the source): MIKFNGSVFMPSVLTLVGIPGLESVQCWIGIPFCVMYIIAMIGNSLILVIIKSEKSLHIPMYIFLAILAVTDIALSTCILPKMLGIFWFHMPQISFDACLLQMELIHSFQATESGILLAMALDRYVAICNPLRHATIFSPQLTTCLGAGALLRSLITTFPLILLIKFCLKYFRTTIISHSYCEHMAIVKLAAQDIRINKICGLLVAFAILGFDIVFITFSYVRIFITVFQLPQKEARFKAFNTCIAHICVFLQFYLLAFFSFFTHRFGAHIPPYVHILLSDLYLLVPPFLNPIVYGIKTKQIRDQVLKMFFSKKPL

Row | Compound | odorant receptor agonist call [1] | odorant receptor agonist call [2] | odorant receptor agonist call [3]
1 | O=c1cc(O)c2ccccc2o1 | inactive | inactive | 
2 | CCC1CCC(=O)O1 (centres undefined) | inactive | inactive | 
3 | O=C(O)CCCCCCCBr |  |  | active
4 | C=CCc1ccccc1 | inactive | inactive | 
5 | C=CCOC(=O)Cc1ccccc1 | inactive | active | 
